For ten compounds, IC50 results are on record in ChEMBL document CHEMBL1142414, “Comprehensive mechanistic analysis of hits from high-throughput and docking screens against beta-lactamase” (J Med Chem, 2008).

pIC50: −log10 of the molar value.

Test system in the first experiment: not listed separately
The experiment is described as follows: Inhibition of chymotrypsin in presence of 0.1% Triton X-100. The method in brief:
(§1)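 Chymotrypsin (28 nM) preincubated 5 min with inhibitor, then reaction started with 200 µM N-succinyl-Ala-Ala-Pro-Phe p-nitroanilide. In the no-preincubation variant, inhibitor and substrate were mixed first and enzyme was added to start. Progress read at 410 nm.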
Take `O=C(Oc1cccnc1)c1cc2ccccc2oc1=O`: the negative logarithm of the IC50 (pIC50) is 4.43.

On to `N[C@@H](Cc1cc(-c2ccc(Cl)cc2Cl)cc(CP(=O)(O)O)c1O)C(=O)O`, for which the negative-log IC50 (pIC50) is 3.40.

Regarding `CCOC(=O)C1=C(c2ccccc2)NC(SCC(=O)Nc2ccc(C)cc2)=C(C#N)C1c1ccco1` (stereo not drawn), the pIC50 is less than 3.22.

For `CS(=O)(=O)N1CCC(C(=O)N2CCC(Cc3ccccc3)CC2)CC1`, the pIC50 was less than 3.22.

As to `O=C(CC1(O)C(=O)Nc2cc(Cl)cc(Cl)c21)c1ccccc1O` (stereo not drawn), the negative logarithm of the IC50 (pIC50) was less than 3.22.

Turning to `O=C(O)C1=CC(=C(c2ccc(O)c(C(=O)O)c2)c2ccc(O)c(C(=O)O)c2)C=CC1=O` [AURINTRICARBOXYLIC ACID], the pIC50 is less than 3.22.

For the compound `CC(C)C[C@H](N)c1nnc(S(=O)(=O)Cc2ccc(F)cc2)o1`, the negative logarithm of the IC50 (pIC50) was 3.77.

With `O=C(Nc1nc2n(n1)C(c1ccccc1)C=C(c1ccccc1)N2)c1ccco1` (stereo not drawn), the pIC50 is 4.57.

`CC(C)(C)OC(=O)NCc1nnc(S(=O)(=O)Cc2ccc(Cl)cc2Cl)o1`: the negative-log IC50 (pIC50) was more than 6.00.

Regarding `S=C(S)OC1CC2CC1C1CCCC21` (stereo not drawn), the pIC50 was less than 3.22.

Target in a further experiment: not listed separately
The experiment is described as follows: Inhibition of beta-lactamase AmpC. The essentials:
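Cuvette assay with 1 nM AmpC β-lactamase and 200 µM nitrocefin, Triton X-100 at either 0.00002 or 0.1%. Compound and enzyme preincubated 5 min, then substrate added to start the reaction.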
In the case of `O=C(Oc1cccnc1)c1cc2ccccc2oc1=O`, the pIC50 is 4.26.

In turn, `N[C@@H](Cc1cc(-c2ccc(Cl)cc2Cl)cc(CP(=O)(O)O)c1O)C(=O)O` gave a pIC50 of 3.80.

`CCOC(=O)C1=C(c2ccccc2)NC(SCC(=O)Nc2ccc(C)cc2)=C(C#N)C1c1ccco1` (stereo not drawn) had a pIC50 of 4.66.

`CS(=O)(=O)N1CCC(C(=O)N2CCC(Cc3ccccc3)CC2)CC1` gave a pIC50 of less than 3.22.

In the case of `O=C(CC1(O)C(=O)Nc2cc(Cl)cc(Cl)c21)c1ccccc1O` (stereo not drawn), the pIC50 was less than 3.22.

As to `O=C(O)C1=CC(=C(c2ccc(O)c(C(=O)O)c2)c2ccc(O)c(C(=O)O)c2)C=CC1=O` [AURINTRICARBOXYLIC ACID], the pIC50 is 3.92.

The compound `CC(C)C[C@H](N)c1nnc(S(=O)(=O)Cc2ccc(F)cc2)o1` gave a negative logarithm of the IC50 (pIC50) of 3.22.

With `O=C(Nc1nc2n(n1)C(c1ccccc1)C=C(c1ccccc1)N2)c1ccco1` (stereo not drawn), the pIC50 is more than 3.22.

The compound `CC(C)(C)OC(=O)NCc1nnc(S(=O)(=O)Cc2ccc(Cl)cc2Cl)o1` showed a pIC50 of more than 6.00.

As to `S=C(S)OC1CC2CC1C1CCCC21` (stereo not drawn), the pIC50 is 3.57.

Target in another experiment: not listed separately
The experiment in a line: Inhibition of malate dehydrogenase in presence of 0.1% Triton X-100. The essentials:
(§2)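 Malate dehydrogenase (2 nM) incubated 5 min with inhibitor, then reaction started with 200 µM oxaloacetic acid plus 200 µM NADH. In the no-preincubation variant, inhibitor, oxaloacetate and NADH were mixed first and enzyme was added last. NADH consumption followed at 340 nm.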
For `CCOC(=O)C1=C(c2ccccc2)NC(SCC(=O)Nc2ccc(C)cc2)=C(C#N)C1c1ccco1` (stereo not drawn), the pIC50 was 3.97.

On to `O=C(O)C1=CC(=C(c2ccc(O)c(C(=O)O)c2)c2ccc(O)c(C(=O)O)c2)C=CC1=O` [AURINTRICARBOXYLIC ACID], for which the pIC50 was 4.52.

On to `CC(C)(C)OC(=O)NCc1nnc(S(=O)(=O)Cc2ccc(Cl)cc2Cl)o1`, for which the negative logarithm of the IC50 (pIC50) was less than 3.22.

Target in a further experiment: not listed separately
The experiment is described as follows: Inhibition of beta-lactamase AmpC in presence of 0.1% Triton X-100. The method in brief:
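Cuvette assay with 1 nM AmpC β-lactamase and 200 µM nitrocefin, Triton X-100 at either 0.00002 or 0.1%. Compound and enzyme preincubated 5 min, then substrate added to start the reaction. Nitrocefin hydrolysis read at 482 nm by UV–visible spectrophotometry at room temperature.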
As to `O=C(Oc1cccnc1)c1cc2ccccc2oc1=O`, the pIC50 is 4.37.

Regarding `N[C@@H](Cc1cc(-c2ccc(Cl)cc2Cl)cc(CP(=O)(O)O)c1O)C(=O)O`, the pIC50 was 3.66.

`CCOC(=O)C1=C(c2ccccc2)NC(SCC(=O)Nc2ccc(C)cc2)=C(C#N)C1c1ccco1` (stereo not drawn): the pIC50 was less than 3.22.

As to `CS(=O)(=O)N1CCC(C(=O)N2CCC(Cc3ccccc3)CC2)CC1`, the pIC50 is less than 3.22.

Turning to `O=C(CC1(O)C(=O)Nc2cc(Cl)cc(Cl)c21)c1ccccc1O` (stereo not drawn), the pIC50 was less than 3.22.

Consider `O=C(O)C1=CC(=C(c2ccc(O)c(C(=O)O)c2)c2ccc(O)c(C(=O)O)c2)C=CC1=O` [AURINTRICARBOXYLIC ACID], for which the pIC50 is less than 3.22.

For the compound `CC(C)C[C@H](N)c1nnc(S(=O)(=O)Cc2ccc(F)cc2)o1`, the negative logarithm of the IC50 (pIC50) is 3.22.

As for `O=C(Nc1nc2n(n1)C(c1ccccc1)C=C(c1ccccc1)N2)c1ccco1` (stereo not drawn), the negative logarithm of the IC50 (pIC50) is more than 3.22.

With `CC(C)(C)OC(=O)NCc1nnc(S(=O)(=O)Cc2ccc(Cl)cc2Cl)o1`, the negative-log IC50 (pIC50) was more than 6.00.

For the compound `S=C(S)OC1CC2CC1C1CCCC21` (stereo not drawn), the pIC50 was less than 3.22.

The target of another experiment is T1, Cruzipain (Trypanosoma cruzi, UniProt P25779). The experiment is described as follows: Inhibition of cruzain in presence of 0.01% Triton X-100. The method in brief: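 Recombinant cruzain (10 nM) in 0.1 M sodium acetate pH 5.5 with 5 mM DTT and 0.01% Triton X-100, substrate 2.5 µM Z-Phe-Arg-AMC. Cleavage read fluorimetrically in 96-well format, excitation 355 nm, emission 460 nm.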
T1 sequence (P25779 whole entry): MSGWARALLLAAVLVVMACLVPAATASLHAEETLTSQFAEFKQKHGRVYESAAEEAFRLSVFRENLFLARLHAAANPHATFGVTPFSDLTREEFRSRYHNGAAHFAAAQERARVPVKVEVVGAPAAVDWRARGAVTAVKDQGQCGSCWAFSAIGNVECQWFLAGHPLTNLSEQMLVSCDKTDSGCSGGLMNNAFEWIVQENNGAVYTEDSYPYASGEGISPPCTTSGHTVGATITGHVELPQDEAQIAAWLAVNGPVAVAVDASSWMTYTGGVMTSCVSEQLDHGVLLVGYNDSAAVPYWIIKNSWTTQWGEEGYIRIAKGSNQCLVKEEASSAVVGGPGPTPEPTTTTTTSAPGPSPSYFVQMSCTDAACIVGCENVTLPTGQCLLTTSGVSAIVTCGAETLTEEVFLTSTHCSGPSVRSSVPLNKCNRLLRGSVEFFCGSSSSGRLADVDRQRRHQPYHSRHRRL
For `O=C(Oc1cccnc1)c1cc2ccccc2oc1=O`, the pIC50 is 4.05.

As for `N[C@@H](Cc1cc(-c2ccc(Cl)cc2Cl)cc(CP(=O)(O)O)c1O)C(=O)O`, the pIC50 was 3.80.

For the compound `CCOC(=O)C1=C(c2ccccc2)NC(SCC(=O)Nc2ccc(C)cc2)=C(C#N)C1c1ccco1` (stereo not drawn), the negative logarithm of the IC50 (pIC50) was 3.92.

On to `O=C(CC1(O)C(=O)Nc2cc(Cl)cc(Cl)c21)c1ccccc1O` (stereo not drawn), for which the pIC50 is 3.77.

As for `O=C(O)C1=CC(=C(c2ccc(O)c(C(=O)O)c2)c2ccc(O)c(C(=O)O)c2)C=CC1=O` [AURINTRICARBOXYLIC ACID], the negative-log IC50 (pIC50) is 4.55.

With `CC(C)(C)OC(=O)NCc1nnc(S(=O)(=O)Cc2ccc(Cl)cc2Cl)o1`, the negative-log IC50 (pIC50) was 3.39.

For the compound `S=C(S)OC1CC2CC1C1CCCC21` (stereo not drawn), the negative-log IC50 (pIC50) is less than 3.22.

In another experiment the target is T1, Cruzipain. The experiment in a line: Inhibition of cruzain.
Regarding `O=C(Oc1cccnc1)c1cc2ccccc2oc1=O`, the negative logarithm of the IC50 (pIC50) is 4.15.

For `N[C@@H](Cc1cc(-c2ccc(Cl)cc2Cl)cc(CP(=O)(O)O)c1O)C(=O)O`, the negative logarithm of the IC50 (pIC50) is 4.11.

`CCOC(=O)C1=C(c2ccccc2)NC(SCC(=O)Nc2ccc(C)cc2)=C(C#N)C1c1ccco1` (stereo not drawn) showed a negative-log IC50 (pIC50) of more than 6.00.

`O=C(CC1(O)C(=O)Nc2cc(Cl)cc(Cl)c21)c1ccccc1O` (stereo not drawn): the pIC50 is 4.14.

On to `O=C(O)C1=CC(=C(c2ccc(O)c(C(=O)O)c2)c2ccc(O)c(C(=O)O)c2)C=CC1=O` [AURINTRICARBOXYLIC ACID], for which the pIC50 is 4.28.

As for `CC(C)(C)OC(=O)NCc1nnc(S(=O)(=O)Cc2ccc(Cl)cc2Cl)o1`, the negative-log IC50 (pIC50) is 4.02.

`S=C(S)OC1CC2CC1C1CCCC21` (stereo not drawn) had a pIC50 of 4.82.

Test system in a further experiment: not listed separately
The experiment in a line: Inhibition of chymotrypsin. The essentials: as §1
Take `O=C(Oc1cccnc1)c1cc2ccccc2oc1=O`: the negative-log IC50 (pIC50) is 4.43.

As for `N[C@@H](Cc1cc(-c2ccc(Cl)cc2Cl)cc(CP(=O)(O)O)c1O)C(=O)O`, the pIC50 is 3.57.

Take `CCOC(=O)C1=C(c2ccccc2)NC(SCC(=O)Nc2ccc(C)cc2)=C(C#N)C1c1ccco1` (stereo not drawn): the negative logarithm of the IC50 (pIC50) is more than 6.00.

In turn, `CS(=O)(=O)N1CCC(C(=O)N2CCC(Cc3ccccc3)CC2)CC1` gave a pIC50 of less than 3.22.

On to `O=C(CC1(O)C(=O)Nc2cc(Cl)cc(Cl)c21)c1ccccc1O` (stereo not drawn), for which the pIC50 was less than 3.22.

In turn, `O=C(O)C1=CC(=C(c2ccc(O)c(C(=O)O)c2)c2ccc(O)c(C(=O)O)c2)C=CC1=O` [AURINTRICARBOXYLIC ACID] gave a pIC50 of 3.74.

`CC(C)C[C@H](N)c1nnc(S(=O)(=O)Cc2ccc(F)cc2)o1` gave a negative logarithm of the IC50 (pIC50) of 3.57.

`O=C(Nc1nc2n(n1)C(c1ccccc1)C=C(c1ccccc1)N2)c1ccco1` (stereo not drawn) showed a pIC50 of 5.15.

For `CC(C)(C)OC(=O)NCc1nnc(S(=O)(=O)Cc2ccc(Cl)cc2Cl)o1`, the pIC50 is more than 6.00.

`S=C(S)OC1CC2CC1C1CCCC21` (stereo not drawn) showed a pIC50 of 3.57.

Target in another experiment: not listed separately
The experiment is described as follows: Inhibition of malate dehydrogenase. The method in brief: as §2
Turning to `N[C@@H](Cc1cc(-c2ccc(Cl)cc2Cl)cc(CP(=O)(O)O)c1O)C(=O)O`, the negative-log IC50 (pIC50) was less than 3.22.

Take `CCOC(=O)C1=C(c2ccccc2)NC(SCC(=O)Nc2ccc(C)cc2)=C(C#N)C1c1ccco1` (stereo not drawn): the negative-log IC50 (pIC50) is 5.30.

For `O=C(O)C1=CC(=C(c2ccc(O)c(C(=O)O)c2)c2ccc(O)c(C(=O)O)c2)C=CC1=O` [AURINTRICARBOXYLIC ACID], the pIC50 was 5.30.

With `CC(C)C[C@H](N)c1nnc(S(=O)(=O)Cc2ccc(F)cc2)o1`, the pIC50 is less than 3.22.

For the compound `CC(C)(C)OC(=O)NCc1nnc(S(=O)(=O)Cc2ccc(Cl)cc2Cl)o1`, the negative-log IC50 (pIC50) was less than 3.22.

In turn, `S=C(S)OC1CC2CC1C1CCCC21` (stereo not drawn) gave a pIC50 of less than 3.22.

Usually pIC50 stands for the IC50 on a negative log10 scale, so that one unit is a factor of ten.
